The values that follow come from ChEMBL document CHEMBL4392827, “Tryptamine derivatives disarm colistin resistance in polymyxin-resistant gram-negative bacteria” (Bioorg Med Chem, 2019).

Data set [1] deals with Acinetobacter baumannii. The data set is described as follows: Potentiation of colistin-induced antimicrobial activity against colistin-resistant Acinetobacter baumannii isolate 3941 assessed as fold reduction in colistin MIC at 60 uM after 18 hrs by broth microdilution assay. The class given is functional. Summed up:
(§1)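 Checkerboard-style resensitization following adapted CLSI broth microdilution. Bacteria were grown 4–6 h in CAMHB and subcultured to 5×10^5 CFU/mL. Adjuvant was added from DMSO stock and held constant while colistin was serially diluted in the dosed subculture. Plates were incubated stationary at 37°C for 18 h, then MICs were read. Fold reduction was taken relative to the colistin MIC without adjuvant.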

The test system of data set [2] is Klebsiella pneumoniae. The data set is described as follows: Potentiation of colistin-induced antimicrobial activity against colistin-resistant Klebsiella pneumoniae isolate C3 assessed as fold reduction in colistin MIC at 10 uM after 18 hrs by broth microdilution assay. The class given is functional. Summed up: (§2)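 CLSI-adapted broth microdilution. Bacteria were grown 4–6 h in cation-adjusted Mueller-Hinton broth and subcultured to 5 ×10^5 CFU/mL. The subculture was dosed with adjuvant from DMSO stock at a constant final concentration, then colistin was added and serially diluted across wells. Plates were incubated stationary at 37°C for 18 h and the MIC recorded. Fold reduction is relative to the colistin MIC without adjuvant.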

In data set [3] the test system is Acinetobacter baumannii. The data set is described as follows: Potentiation of colistin-induced antimicrobial activity against colistin-resistant Acinetobacter baumannii isolate 3942 assessed as fold reduction in colistin MIC at 30 uM after 18 hrs by broth microdilution assay. The class given is functional. Summed up: as §2
For data set [4], the system named is Acinetobacter baumannii. The data set is described as follows: Potentiation of colistin-induced antimicrobial activity against colistin-resistant Acinetobacter baumannii isolate 3942 assessed as fold reduction in colistin MIC at 50 uM after 18 hrs by broth microdilution assay. The class given is functional. Summed up:
as §2
A general note: In broth dilution the organism is exposed to a series of concentrations in liquid medium.

The test system of data set [5] is Klebsiella pneumoniae. The data set is described as follows: Potentiation of colistin-induced antimicrobial activity against colistin-resistant Klebsiella pneumoniae isolate C3 assessed as fold reduction in colistin MIC at 15 uM after 18 hrs by broth microdilution assay. The class given is functional. Summed up: as §2
The subject of data set [6] is Acinetobacter baumannii. The data set is described as follows: Potentiation of colistin-induced antimicrobial activity against colistin-resistant Acinetobacter baumannii isolate 3942 assessed as fold reduction in colistin MIC at 20 uM after 18 hrs by broth microdilution assay. The data set is classed as functional. Summed up:
as §2

In data set [7] the test system is Acinetobacter baumannii. The data set is described as follows: Toxicity in colistin-resistant Acinetobacter baumannii isolate 3942 at 60 uM after 18 hrs by broth microdilution assay. The class given is organism-based.
The test system of data set [8] is Klebsiella pneumoniae. The data set is described as follows: Potentiation of colistin-induced antimicrobial activity against colistin-resistant Klebsiella pneumoniae isolate C3 assessed as fold reduction in colistin MIC at 30 uM after 18 hrs by broth microdilution assay. The class given is functional. Summed up: as §2
For data set [9], the system named is Acinetobacter baumannii. The data set is described as follows: Potentiation of colistin-induced antimicrobial activity against colistin-resistant Acinetobacter baumannii isolate 3942 after 18 hrs by broth microdilution assay. The class given is functional, organism-based. Summed up: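 Colistin MIC was determined by adapted CLSI broth microdilution in CAMHB (5×10^5 CFU/mL inoculum), with adjuvant held at fixed levels of 5, 10, 15, 20, 30, 40, 50 or 60 μM. Adjuvant was dosed from DMSO stock while colistin was serially diluted. Plates were incubated stationary at 37°C for 18 h. Fold reduction was taken versus colistin alone.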

Data set [10] concerns Escherichia coli. The data set is described as follows: Potentiation of colistin-induced antimicrobial activity against colistin-resistant Escherichia coli ATCC 25922 expressing mcr1 gene assessed as fold reduction in colistin MIC at 60 uM after 18 hrs by broth microdilution assay. The class given is functional. Summed up: as §1
The subject of data set [11] is Acinetobacter baumannii. The data set is described as follows: Potentiation of colistin-induced antimicrobial activity against colistin-resistant Acinetobacter baumannii isolate 3942 assessed as fold reduction in colistin MIC at 15 uM after 18 hrs by broth microdilution assay. The class given is functional. Summed up: as §2
In data set [12] the test system is Klebsiella pneumoniae. The data set is described as follows: Induction of membrane permeabilization in colistin-resistant Klebsiella pneumoniae isolate C3 at 60 uM measured after 1 hr by SYTO-9/propidium iodide staining based fluorescence assay relative to control. The class given is functional. Summed up:
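Cells were grown overnight in CAMHB at 37°C, diluted 1:10 and grown 4 h more to an OD600 of ~0.3. They were pelleted, washed with sterile water and resuspended at 1/10 volume in water containing compound. After 1 h at 37°C with shaking, cells were washed and stained with SYTO-9/propidium iodide (1:1, 3 μL/mL) for 15 min at RT. Emission was read at 530 and 645 nm (excitation 485 nm), and the green/red ratio was expressed as % of the untreated control.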

The subject of data set [13] is Acinetobacter baumannii. The data set is described as follows: Potentiation of colistin-induced antimicrobial activity against colistin-resistant Acinetobacter baumannii isolate 3942 assessed as fold reduction in colistin MIC at 40 uM after 18 hrs by broth microdilution assay. The data set is classed as functional. Summed up: as §2
Data set [14] deals with Klebsiella pneumoniae. The data set is described as follows: Potentiation of colistin-induced antimicrobial activity against colistin-resistant Klebsiella pneumoniae isolate C3 assessed as fold reduction in colistin MIC at 5 uM after 18 hrs by broth microdilution assay. The data set is classed as functional. Summed up: as §2
In data set [15] the test system is Acinetobacter baumannii. The data set is described as follows: Potentiation of colistin-induced antimicrobial activity against Acinetobacter baumannii ATCC 17978 assessed as fold reduction in colistin MIC at 60 uM after 18 hrs by broth microdilution assay. The data set is classed as functional. Summed up: (§3)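 Bacteria grown 4–6 h in cation-adjusted Mueller-Hinton broth and diluted to 5 ×10^5 CFU/mL. Adjuvant from DMSO stock held at fixed 60 μM while colistin is twofold serially diluted in the same adjuvant-dosed broth. Plates sealed and kept stationary at 37°C for 18 h. Colistin MIC read and fold reduction taken relative to colistin alone.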

The test system of data set [16] is Acinetobacter baumannii. The data set is described as follows: Potentiation of colistin-induced antimicrobial activity against colistin-resistant Acinetobacter baumannii isolate 3942 assessed as fold reduction in colistin MIC at 10 uM after 18 hrs by broth microdilution assay. The data set is classed as functional. Summed up: as §2
In data set [17] the test system is Acinetobacter baumannii. The data set is described as follows: Potentiation of colistin-induced antimicrobial activity against colistin-resistant Acinetobacter baumannii isolate 3942 assessed as fold reduction in colistin MIC at 60 uM incubated for 2 to 24 hrs under shaking condition in presence of 0.001% triton X-100 by broth microdilution assay. The data set is classed as functional.

Data set [18] relates to Escherichia coli. The data set is described as follows: Potentiation of colistin-induced antimicrobial activity against Escherichia coli ATCC 25922 assessed as fold reduction in colistin MIC at 60 uM after 18 hrs by broth microdilution assay. The class given is functional. Summed up: as §3
Data set [19] concerns Acinetobacter baumannii. The data set is described as follows: Potentiation of colistin-induced antimicrobial activity against colistin-resistant Acinetobacter baumannii ATCC 17978 expressing mcr1 gene assessed as fold reduction in colistin MIC at 60 uM after 18 hrs by broth microdilution assay. The class given is functional. Summed up: as §1
Data set [20] relates to Klebsiella pneumoniae. The data set is described as follows: Potentiation of colistin-induced antimicrobial activity against colistin-resistant Klebsiella pneumoniae isolate C3 assessed as fold reduction in colistin MIC at 30 uM incubated for 2 to 24 hrs under shaking condition in presence of 0.001% triton X-100 by broth microdilution assay. The data set is classed as functional.

For data set [21], the system named is Acinetobacter baumannii. The data set is described as follows: Potentiation of colistin-induced antimicrobial activity against colistin-resistant Acinetobacter baumannii isolate 4112 assessed as fold reduction in colistin MIC at 60 uM after 18 hrs by broth microdilution assay. The class given is functional. Summed up:
as §1

For data set [22], the system named is Klebsiella pneumoniae. The data set is described as follows: Potentiation of colistin-induced antimicrobial activity against colistin-resistant Klebsiella pneumoniae isolate C3 assessed as fold reduction in colistin MIC at 60 uM incubated for 2 to 24 hrs under shaking condition in presence of 0.001% triton X-100 by broth microdilution assay. The class given is functional.

Data set [23] relates to Klebsiella pneumoniae. The data set is described as follows: Potentiation of colistin-induced antimicrobial activity against colistin-resistant Klebsiella pneumoniae isolate C3 assessed as fold reduction in colistin MIC at 50 uM after 18 hrs by broth microdilution assay. The data set is classed as functional. Summed up: as §2
Data set [24] concerns Klebsiella pneumoniae. The data set is described as follows: Potentiation of colistin-induced antimicrobial activity against colistin-resistant Klebsiella pneumoniae isolate A5 assessed as fold reduction in colistin MIC at 60 uM after 18 hrs by broth microdilution assay. The data set is classed as functional. Summed up: as §1

On to `O=C(NCc1c[nH]c2ccccc12)c1cc(Br)c(Br)[nH]1`, for which the “fold change (FC)” value is 1024 in data set [1]; 32 in [2]; 128 in data set [3]; 512 in data set [4]; 64 in data set [5]; 16 in data set [6]. In addition, the “fold change (FC)” value was found to be 128 in [8]; 16 in [10]; 8 in [11]; 1.5 in data set [12]; 256 in data set [13]; 4 in data set [14]. In addition, the “fold change (FC)” value in [15] came to 4; in data set [16], 2; in [17], 1024; in [18], 4; in data set [19], 32; in data set [20], 512. Further, the “fold change (FC)” value in [21] was determined as 2048; in data set [22], 2048; in [23], 512; in data set [24], 512. The Activity result in data set [7] was “Non-Toxic”; in data set [9], “Dose-dependent effect”.
